SENP6 block = SENP6 protease inhibition | inhibition, % at 10 µM | AID 2599 | Q9GZR1 | 330,000 compounds, 1.8% hits | Recombinant SENP6 catalytic domain, aminoluciferin luminescence;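 active = inhibition above about 50% at the single tested dose, limit read from the data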;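 note: plate controls were DMSO wells with enzyme for no effect and DMSO wells lacking enzyme for full effect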
SENP8 block-1 = SENP8 protease inhibition. purified SENP8, Z-RLRGG-aminoluciferin cleavage, luminescence. Q96LD8. 330,000 compounds, 1.2% hits. inhibition, % at 10 µM; in the data active = inhibition above about 50%
Target sequence (Q96LD8 whole entry, looked up): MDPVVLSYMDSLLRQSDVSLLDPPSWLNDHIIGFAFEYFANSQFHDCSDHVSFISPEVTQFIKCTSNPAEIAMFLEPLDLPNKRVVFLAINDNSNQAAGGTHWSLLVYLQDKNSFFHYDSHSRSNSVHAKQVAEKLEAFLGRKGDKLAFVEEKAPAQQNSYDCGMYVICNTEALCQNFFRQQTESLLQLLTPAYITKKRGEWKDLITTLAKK
SENP7 inh = SENP7 protease inhibition; Q9BQF6; recombinant SENP7, Z-RLRGG-aminoluciferin luminescence, 40 min; inhibition, % at 5 µM; 330,000 compounds, 1.5% hits; AID 434973;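 active = inhibition above about 50% at the single test dose, limit read from the data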;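 note: plate controls were DMSO with enzyme for no effect and no enzyme buffer wells for full effect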
SENP8 block-2 = inhibitors of human SENP8 protease. Q96LD8. recombinant SENP8, Nedd8 substrate fluorescence. inhibition, % at 20 µM. 360,000 compounds, 0.64% hits; in the data active = inhibition mostly above about 40%, no sharp cut-off; inactive = mostly below about 27%
SENP1 FRET inh = blocks the human SENP1 SUMO protease catalytic domain; recombinant SENP1 catalytic domain, CyPet-SUMO1-YPet FRET cleavage; Q9P0U3; 360,000 compounds, 0.21% hits; AID 624204; inhibition, % at 10 µM;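 active = inhibition at least 30% at 10 µM, raw YFP signal under a set limit, fluorescence ratio 0.5 to 1.5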;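 note: 0% = enzyme with DMSO and 100% = no enzyme wells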
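material = recombinant human SENP1 catalytic domain, His6-tagged | quantity = 20 pM enzyme | reagent = 25 nM SUMO1 FRET substrate | compound dosing = 10 µM single point, 0.5% DMSO | timing = 50 min enzyme reaction, room temperature, light-protected | detection = FRET, CFP and YFP emission | control set = no-enzyme low, enzyme-DMSO high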
Platelet DG rel = modulates dense granule release in human platelets; human platelet-rich plasma, SFLLRN dense granule ATP release, luminescence; inhibition, %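 (compounds screened at 7.5 µM in platelet-rich plasma)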; 300,000 compounds, 0.22% hits; AID 1663;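 active = mean replicate score, as percent of positive control, at or above 50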
SENP8 confirm = confirmation of human SENP8 protease inhibitors. inhibition, % at 12.5 µM. shares compounds with SENP7 inh. 6,200 compounds, 40% hits. AID 488912. Recombinant SENP8, Z-RLRGG-aminoluciferin luminescence, 60 min;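 active = mean inhibition across replicates above about 50%, limit read from the data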
SENP6 confirm = human SENP6 inhibition, confirmed. recombinant SENP6, Z-RLRGG-aminoluciferin luminescence. 6,200 compounds, 58% hits. AID 488915. inhibition, % at 12.5 µM. shares compounds with SENP7 inh
SENP7 confirm = human SENP7 inhibition, confirmed; 6,200 compounds, 69% hits; inhibition, % at 12.5 µM; shares compounds with SENP7 inh; recombinant SENP7, Z-RLRGG-aminoluciferin luminescence, 40 min
Casp3 select = selectivity test for SENP inhibitors: human caspase-3 inhibition | shares compounds with SENP7 inh | purified caspase-3, Z-DEVD-aminoluciferin luminescence, 60 min | inhibition, % at 12.5 µM | 6,200 compounds, 60% hits | AID 488918;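 active = mean inhibition above about 50%, limit read from the data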;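 note: plate controls were enzyme with DMSO for no effect and wells without caspase-3 for full effect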
Target sequence (P42574 28-227 limits assumed): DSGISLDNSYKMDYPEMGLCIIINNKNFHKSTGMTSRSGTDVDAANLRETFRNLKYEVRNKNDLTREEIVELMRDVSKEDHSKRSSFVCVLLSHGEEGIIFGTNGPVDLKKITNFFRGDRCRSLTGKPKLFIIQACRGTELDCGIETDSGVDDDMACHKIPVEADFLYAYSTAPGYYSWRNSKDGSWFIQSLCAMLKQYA
Luc interf = luminescence interference (SENP counter-screen); shares compounds with SENP7 inh; Pre-incubated SENP8/Z-RLRGG-aminoluciferin, luciferase luminescence interference; inhibition, % at 12.5 µM; 6,200 compounds, 39% hits;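 active = mean inhibition above about 50% when retested at one dose, limit read from the data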;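 note: plate controls were DMSO wells with completed reaction for no effect and substrate without enzyme for full effect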
* marks the source's active call; other numbers are inactive results; i = inactive; nt = not tested or not shown. Shown are actives, neighbours in structure and some others; about 2.6% of the full set was active somewhere.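 Rule for the calls, unless noted: active = mean inhibition above about 50% in the one-dose retest (limit read from the data); inactive = the rest.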

SMILES	SENP6 block	SENP8 block-1	SENP7 inh	SENP8 block-2	SENP1 FRET inh	Platelet DG rel	SENP8 confirm	SENP6 confirm	SENP7 confirm	Casp3 select	Luc interf
CC(=O)Nc1nc2c(s1)C(=O)NCCC2	-2	-5	-1	8	3	0	nt	nt	nt	nt	nt
O=[N+]([O-])c1cnccc1Nc1ccccc1	-4	4	7	19	5	-5	nt	nt	nt	nt	nt
CCOC(=O)N1CCN(C2=C(NS(=O)(=O)c3ccc(C)cc3)C(=O)c3ccccc3C2=O)CC1	64*	35	36	82*	4	6	5	26	3	5	-7
COc1ccc(NC(C)C(=O)N/N=C/c2ccccc2OCc2ccc(Br)cc2)cc1 (centres undefined)	16	9	5	28	0	16	nt	nt	nt	nt	nt
CC(OC(=O)COc1ccc(Nc2ccccc2)cc1)C(=O)N(C)c1ccccc1 (centres undefined)	-9	-2	7	7	0	2	nt	nt	nt	nt	nt
CN(C)c1ccc(-c2cc3ccccc3c(=O)o2)cc1	77*	84*	66*	-498	-29	nt	20	21	27	36	15
COc1ccc(C)cc1NC(=O)/C=C/c1ccc(OC)c(S(=O)(=O)N2CCOCC2)c1	4	-9	3	10	-2	nt	nt	nt	nt	nt	nt
O=S(=O)(/C=C/C=C/S(=O)(=O)c1ccccc1)c1ccccc1	nt	nt	nt	13	-1	nt	nt	nt	nt	nt	nt
COc1ccc(-c2nc3ccccc3c(=O)[nH]2)cc1	52*	22	61*	0	0	10	3	38	77*	37	0
COc1ccc(C(=O)NCC(=O)OCc2csc(-c3ccccc3)n2)cc1	-12	-10	-1	9	0	12	nt	nt	nt	nt	nt
O/C(=C\c1nc2ccccc2[nH]1)c1cccs1	61*	33	20	-99	-15	1	40	74*	66*	38	46
O=C1CCC/C=C\C[C@@H](CC(=O)N(CCO)Cc2ccccc2)C(=O)N[C@H](c2ccccc2)CO1	-7	4	-8	11	0	nt	nt	nt	nt	nt	nt
COc1ccc(-c2cc(-c3ccc(C)cc3)n[nH]2)c(O)c1	58*	33	37	7	1	17	49	42	72*	14	32
O=c1ccc(-c2ccc([N+](=O)[O-])cc2)nn1-c1ccccc1	-12	3	1	11	-4	0	nt	nt	nt	nt	nt
O=C(Cc1ccccc1)Nc1ccc(N2CCCCC2)cc1	39	54*	64*	18	1	37	-4	44	77*	73*	0
Cc1ccc(C(=O)Nc2ccc3c(c2)CCC3)o1	82*	68*	80*	9	0	4	72*	68*	92*	82*	78*
CN(CCOc1ccc(Cl)cc1)C(=O)c1cccc(S(=O)(=O)N2CCN(c3ccc(F)cc3)CC2)c1	nt	nt	nt	9	-1	nt	nt	nt	nt	nt	nt
c1ccc(Cn2ccc(-c3cnc(-c4ccccc4)s3)n2)cc1	81*	64*	80*	i	-1	21	9	78*	92*	63*	64*
O=C(O)c1cccc(Nc2ncnc3c2cnn3-c2ccccc2)c1	97*	90*	90*	-43	2	6	95*	95*	101*	50	92*
Cc1nc(NC(=O)c2ccccc2)sc1-c1csc(NCc2ccco2)n1	60*	48	66*	-43	5	-3	28	29	36	67*	32

Assay outcomes from PubChem BioAssay.
